ChEMBL document CHEMBL2417372, “Design, synthesis, and mechanism of action of 2-(3-hydroxy-5-methoxyphenyl)-6-pyrrolidinylquinolin-4-one as a potent anticancer lead” (Bioorg Med Chem Lett, 2013)

Key:
[1] = system: SW-620; test: Cytotoxicity against human SW620 cells after 48 hrs; assay type: functional; details: SW-620, 48 h
[2] = Cytotoxicity against human Hep3B cells after 48 hrs; assay type: functional, cell-based, Hep 3B2
Procedure, shortened: (§1)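 MTT viability assay on log-phase cells at 37 °C, exposed to compound or DMSO vehicle for 48 h. MTT (1 mg/mL in PBS) was then added for 2 h, and absorbance was read at 570 nm with 630 nm correction. IC50 is the concentration giving 50% proliferation inhibition. Cells were cultured in 5% CO2: HL-60 in RPMI-1640 with 10% FBS; Hep3B in DMEM/F12 with 10% FBS; Detroit 551 in DMEM with 10% FBS.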

[3] = system: CCRF-CEM; test: Cytotoxicity against human CCRF-CEM cells after 48 hrs; assay type: functional
[4] = system: COLO 205; test: Cytotoxicity against human COLO205 cells after 48 hrs; assay type: functional; details: COLO 205, 48 h
[5] = system: NCI-H226; test: Cytotoxicity against human NCI-H226 cells after 48 hrs; assay type: functional; details: NCI-H226, 48 h
[6] = system: RPMI-8226; test: Cytotoxicity against human RPMI8226 cells after 48 hrs; assay type: functional; details: RPMI-8226, 48 h
[7] = target: T1, Tubulin (Homo sapiens) (UniProt P68371+Q9H4B7+P0DPH7+P68366+Q13509+Q71U36+P04350+Q3ZCM7+P07437+P68363+Q9BQE3+Q6PEY2+Q13885+Q9BVA1+Q9BUF5); test: Inhibition of tubulin polymerization in human NCI-H522 cells assessed as alpha-tubulin accumulation in cytoskeletal fraction after 24 hrs by Western blot analysis; assay type: cell-based
Procedure, shortened: (§2)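 NCI-H522 cells were exposed for 24 h to compound (10, 30 or 100 nM) or DMSO vehicle. They were then lysed 5 min at 37 °C in hypotonic buffer (1 mM MgCl2, 2 mM EGTA, 0.5% NP-40, protease inhibitors, 20 mM Tris-HCl pH 6.8) and centrifuged at 15,000 × g for 10 min at 25 °C. α- and β-tubulin were assessed in the cytoskeletal fraction.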

[8] = system: UO-31; test: Cytotoxicity against human UO31 cells after 48 hrs; assay type: functional; details: UO-31, 48 h
[9] = system: OVCAR-4; test: Cytotoxicity against human OVCAR4 cells after 48 hrs; assay type: functional; details: OVCAR-4, 48 h
[10] = target: Tubulin (Sus scrofa) (UniProt P02554+P02550); test: Inhibition of porcine brain tubulin polymerization measured every 30 seconds for 30 mins
Sequence of Tubulin (Sus scrofa) (P02550 whole entry, looked up): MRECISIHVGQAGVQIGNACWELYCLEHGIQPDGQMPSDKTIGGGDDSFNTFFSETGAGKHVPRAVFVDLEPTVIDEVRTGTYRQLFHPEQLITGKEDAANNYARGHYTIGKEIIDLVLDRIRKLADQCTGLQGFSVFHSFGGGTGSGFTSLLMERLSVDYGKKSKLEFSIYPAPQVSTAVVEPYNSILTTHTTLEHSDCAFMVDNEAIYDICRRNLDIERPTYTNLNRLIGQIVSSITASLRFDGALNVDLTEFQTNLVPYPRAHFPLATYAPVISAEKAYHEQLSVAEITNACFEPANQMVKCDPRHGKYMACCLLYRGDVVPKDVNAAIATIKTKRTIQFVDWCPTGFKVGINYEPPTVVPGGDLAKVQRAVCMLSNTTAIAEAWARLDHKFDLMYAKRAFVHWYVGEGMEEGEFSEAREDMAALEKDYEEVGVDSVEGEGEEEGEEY
Sequence of Tubulin (Sus scrofa) (P02554 whole entry, looked up): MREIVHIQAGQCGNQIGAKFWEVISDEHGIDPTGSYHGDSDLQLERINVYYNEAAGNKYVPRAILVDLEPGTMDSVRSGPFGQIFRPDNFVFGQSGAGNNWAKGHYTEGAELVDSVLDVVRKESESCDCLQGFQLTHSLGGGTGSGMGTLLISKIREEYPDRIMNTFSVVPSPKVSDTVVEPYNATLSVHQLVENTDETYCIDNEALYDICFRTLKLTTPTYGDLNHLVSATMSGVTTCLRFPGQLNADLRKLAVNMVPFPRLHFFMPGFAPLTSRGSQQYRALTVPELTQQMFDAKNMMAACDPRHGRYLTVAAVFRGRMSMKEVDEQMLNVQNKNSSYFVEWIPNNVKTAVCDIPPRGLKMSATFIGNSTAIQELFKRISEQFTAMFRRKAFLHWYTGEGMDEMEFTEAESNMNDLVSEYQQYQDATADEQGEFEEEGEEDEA

[11] = system: NCI-H460; test: Cytotoxicity against human NCI-H460 cells after 48 hrs; assay type: functional, cell-based; details: NCI-H460, 48 h
[12] = system: SF-268; test: Cytotoxicity against human SF268 cells after 48 hrs; assay type: functional; details: SF-268, 48 h
[13] = system: SK-MEL-2; test: Cytotoxicity against human SK-MEL-2 cells after 48 hrs; assay type: functional; details: SK-MEL-2, 48 h
Procedure, shortened: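 Tested in the NCI-60 human cancer cell line panel. Results are given as log concentrations: GI50 reduced cell growth to 50% […], TGI caused total growth inhibition, and LC50 killed 50% of the test population.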

[14] = system: SN12C; test: Cytotoxicity against human SN12C cells after 48 hrs; assay type: functional
[15] = Cytotoxicity against human NCI-ADR-RES cells after 48 hrs; assay type: functional
[16] = system: U-251; test: Cytotoxicity against human U251 cells after 48 hrs; assay type: functional; details: U-251, 48 h
[17] = system: SF-295; test: Cytotoxicity against human SF295 cells after 48 hrs; assay type: functional; details: SF-295, 48 h
[18] = system: SNB-19; test: Cytotoxicity against human SNB19 cells after 48 hrs; assay type: functional; details: SNB-19, 48 h
[19] = system: NCI-H23; test: Cytotoxicity against human NCI-H23 cells after 48 hrs; assay type: functional; details: NCI-H23, 48 h
[20] = system: HL-60; test: Cytotoxicity against human HL60 cells after 48 hrs; assay type: functional, cell-based; details: HL-60, 48 h; procedure, shortened: as §1
[21] = system: SF-539; test: Cytotoxicity against human SF539 cells after 48 hrs; assay type: functional; details: SF-539, 48 h
[22] = system: MDA-MB-231; test: Cytotoxicity against human MDA-MB-231 cells after 48 hrs; assay type: functional; details: MDA-MB-231, 48 h
[23] = system: MDA-MB-468; test: Cytotoxicity against human MDA-MB-468 cells after 48 hrs; assay type: functional; details: MDA-MB-468, 48 h
[24] = system: HCT-15; test: Cytotoxicity against human HCT15 cells after 48 hrs; assay type: functional; details: HCT-15, 48 h
[25] = system: MCF7; test: Cytotoxicity against human MCF7 cells after 48 hrs; assay type: functional; details: MCF7, 48 h
[26] = target: T1, Tubulin (Homo sapiens); test: Inhibition of tubulin polymerization in human NCI-H522 cells assessed as beta-tubulin accumulation in cytoskeletal fraction after 24 hrs by Western blot analysis; assay type: cell-based; procedure, shortened: as §2
[27] = system: HOP-62; test: Cytotoxicity against human HOP62 cells after 48 hrs; assay type: functional; details: HOP-62, 48 h
[28] = system: OVCAR-5; test: Cytotoxicity against human OVCAR5 cells after 48 hrs; assay type: functional; details: OVCAR-5, 48 h
[29] = system: NCI-H322M; test: Cytotoxicity against human NCI-H322M cells after 48 hrs; assay type: functional
[30] = system: DU-145; test: Cytotoxicity against human DU145 cells after 48 hrs; assay type: functional; details: DU-145, 48 h
[31] = system: SK-OV-3; test: Cytotoxicity against human SKOV3 cells after 48 hrs; assay type: functional; details: SK-OV-3, 48 h
[32] = read-out: pLC50 (the source's name) (converted)

In the case of `COc1cc(O)cc(-c2cc(=O)c3cc(N4CCCC4)ccc3[nH]2)c1`, the GI50 [1] is reported as 44.7 nM, the CC50 [1, 32] is reported as > 100000 nM and the TGI ([1]; read-out: pTGI) is reported as > 100000 nM. For the same compound, the IC50 [2] was 500 nM, the GI50 [3] was 32.4 nM and the CC50 [3, 32] was > 100000 nM. The TGI ([3]; read-out: pTGI) was > 100000 nM, the GI50 [4] was 53.7 nM and the TGI ([4]; read-out: pTGI (converted)) was 219 nM. The GI50 [5] was > 100000 nM, the CC50 [5, 32] was > 100000 nM and the TGI ([5]; read-out: pTGI) was > 100000 nM. For the same compound, the GI50 [6] was 468 nM, the CC50 [6, 32] was > 100000 nM and the TGI ([6]; read-out: pTGI) was > 100000 nM. For the same compound, the inhibition [7] was “Dose-dependent effect”, the GI50 [8] was 182 nM and the CC50 [8, 32] was > 100000 nM. For the same compound, the TGI ([8]; read-out: pTGI) was > 100000 nM, the GI50 [9] was 97.7 nM and the CC50 [9, 32] was > 100000 nM. For the same compound, the TGI ([9]; read-out: pTGI) was > 100000 nM, the inhibition [10] was “Dose-dependent effect” and the GI50 [11] was 324 nM. The IC50 [11] was 2120 nM, the LC50 [11] was > 100000 nM and the TGI ([11]; read-out: pTGI) was > 100000 nM. For the same compound, the GI50 [12] was 25.7 nM, the CC50 [12, 32] was > 100000 nM and the TGI ([12]; read-out: pTGI) was > 100000 nM. It also gave a GI50 [13] of 28.2 nM, a CC50 [13, 32] of 87100 nM and a GI50 [14] of 72.4 nM. The CC50 [14, 32] was > 100000 nM, the TGI ([14]; read-out: pTGI) was > 100000 nM and the GI50 [15] was 61.7 nM. For the same compound, the CC50 [15, 32] was > 100000 nM, the TGI ([15]; read-out: pTGI (converted)) was 513 nM and the GI50 [16] was 46.8 nM. The CC50 [16, 32] was 87100 nM, the TGI ([16]; read-out: pTGI (converted)) was 14500 nM and the GI50 [17] was 110 nM. The TGI ([17]; read-out: pTGI (converted)) was 11200 nM, the GI50 [18] was 74.1 nM and the CC50 [18, 32] was > 100000 nM. The TGI ([18]; read-out: pTGI) was > 100000 nM, the GI50 [19] was 126 nM and the CC50 [19, 32] was > 100000 nM. For the same compound, the TGI ([19]; read-out: pTGI (converted)) was 81300 nM, the IC50 [20] was 100 nM and the GI50 [21] was 28.8 nM. The CC50 [21, 32] was > 100000 nM, the TGI ([21]; read-out: pTGI) was > 100000 nM and the GI50 [22] was 50.1 nM. The CC50 [22, 32] was > 100000 nM, the TGI ([22]; read-out: pTGI) was > 100000 nM and the GI50 [23] was 263 nM. The CC50 [23, 32] was > 100000 nM, the TGI ([23]; read-out: pTGI (converted)) was 2000 nM and the GI50 [24] was 53.7 nM. The CC50 [24, 32] was > 100000 nM, the TGI ([24]; read-out: pTGI) was > 100000 nM and the GI50 [25] was 47.9 nM. For the same compound, the CC50 [25, 32] was > 100000 nM, the TGI ([25]; read-out: pTGI) was > 100000 nM and the inhibition [26] was “Dose-dependent effect”. The GI50 [27] was 51.3 nM, the CC50 [27, 32] was > 100000 nM and the TGI ([27]; read-out: pTGI (converted)) was 20900 nM. The GI50 [28] was > 100000 nM, the CC50 [28, 32] was > 100000 nM and the TGI ([28]; read-out: pTGI) was > 100000 nM. For the same compound, the GI50 [29] was 72.4 nM, the CC50 [29, 32] was > 100000 nM and the TGI ([29]; read-out: pTGI) was > 100000 nM. The GI50 [30] was 30.9 nM, the CC50 [30, 32] was > 100000 nM and the TGI ([30]; read-out: pTGI (converted)) was 257 nM. The GI50 [31] was 23.4 nM, the CC50 [31, 32] was > 100000 nM and the TGI ([31]; read-out: pTGI (converted)) was 25100 nM.
